Screens (PubChem BioAssay)
A selection: hits, their analogues and other compounds. The true share with any hit is near 4.8%.
PAFAH1B3 inh: PAFAH1B3 enzyme inhibitors, primary screen, biochemical, fluorescence polarization, human; Platelet-activating factor acetylhydrolase IB subunit alpha1 (Homo sapiens), Q15102; recombinant PAFAH1B3, FP-rhodamine probe; inhibition, % at 3.39 µM; actives 0.28% (n = 340,000);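 active means inhibition above the screen-wide average of all tested compounds plus 3 SD, cut at about 25% in these data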;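 further: 0% = enzyme with DMSO only and 100% = wells lacking PAFAH1B3 protein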
PAFAH1B2 FP inh: PAFAH1B2 enzyme inhibitors, primary screen, biochemical, fluorescence polarization, human. recombinant PAFAH1B2, FP-rhodamine activity probe. Platelet-activating factor acetylhydrolase IB subunit alpha2 (Homo sapiens), P68402. actives 1.2% (n = 340,000). AID 492953, 2010. inhibition, % at 3.39 µM;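 active means inhibition above the mean of all tested compounds plus 3 SD, cut at about 24% in these data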;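 further: 0% = enzyme with DMSO and 100% = wells lacking PAFAH1B2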
Target sequence (P68402 whole entry, looked up): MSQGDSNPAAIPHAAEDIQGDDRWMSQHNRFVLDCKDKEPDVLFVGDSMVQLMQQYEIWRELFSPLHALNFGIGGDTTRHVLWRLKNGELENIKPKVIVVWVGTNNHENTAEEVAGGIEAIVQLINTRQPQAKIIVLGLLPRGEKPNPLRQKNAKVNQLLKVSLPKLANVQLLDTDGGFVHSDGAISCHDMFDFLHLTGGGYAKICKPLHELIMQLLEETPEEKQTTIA
UCH37 DUB inh: inhibitors of human UCH37 deubiquitinase, primary screen, biochemical, Ub-AMC cleavage, fluorescence; purified proteasome/UCH37; inhibition, % (concentration not given with the values); Ubiquitin carboxyl-terminal hydrolase isozyme L5 (Homo sapiens), Q9Y5K5; actives 0.33% (n = 330,000); AID 588478, 2011;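 active means mean inhibition over replicate wells above about 20%, limit read from the data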;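 further: 0% = compound-free wells with enzyme and 100% = wells lacking proteasome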
Target sequence (Q9Y5K5 whole entry, looked up): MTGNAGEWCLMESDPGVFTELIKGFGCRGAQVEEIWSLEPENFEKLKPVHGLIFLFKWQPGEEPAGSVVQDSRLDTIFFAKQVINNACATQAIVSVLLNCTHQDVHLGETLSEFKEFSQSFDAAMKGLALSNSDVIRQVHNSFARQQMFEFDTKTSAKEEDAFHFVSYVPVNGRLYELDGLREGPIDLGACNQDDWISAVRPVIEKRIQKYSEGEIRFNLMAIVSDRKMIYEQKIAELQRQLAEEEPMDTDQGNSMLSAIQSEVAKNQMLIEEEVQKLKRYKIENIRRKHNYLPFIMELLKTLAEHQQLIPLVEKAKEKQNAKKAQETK
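System: Proteasome-associated human UCH37 deubiquitinase; Input: 0.15 nM proteasome in added enzyme buffer; Also added: Ub-AMC substrate from 1 µM stock; Incubation: 30 min compound-proteasome preincubation then 25 min substrate reaction, room temperature; Detection: fluorescence, ex 355 nm, em 460 nm; Read-out: % inhibition of Ub-AMC cleavage fluorescence; Benchmarks: no-proteasome and no-compound wells.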
GRIN3A LBD mod: binders of NR3A ligand-binding domain, primary screen, biophysical, differential scanning fluorimetry, uHTS | Glutamate receptor ionotropic, NMDA 3A (GRIN3A) ligand-binding domain | NR3A LBD differential scanning fluorimetry, Tm shift; 0% = protein alone, 100% = glycine-bound protein | Tm shift relative to glycine control, % at 25 µM | actives 2.5% (n = 340,000);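 active means melting temperature shift of at least 10% of the positive control shift, at one fixed dose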
pPAFAH inh: pPAFAH enzyme inhibitors, primary screen, biochemical, fluorescence polarization, human; Platelet-activating factor acetylhydrolase (Homo sapiens), Q13093; recombinant pPAFAH, FP-rhodamine probe fluorescence polarization; inhibition, % at 3.39 µM; actives 1.5% (n = 330,000);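 active means inhibition above the mean inhibition across the screen plus 3 SD, cut at about 25% in these data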;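 further: inhibitors block binding of the rhodamine activity-based probe so polarization drops; 0% = enzyme with DMSO and 100% = wells lacking pPAFAH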
PAFAH2 FP inh: PAFAH2 enzyme inhibitors, primary screen, biochemical, fluorescence polarization, human; actives 0.99% (n = 340,000); inhibition, % at 3.39 µM; recombinant PAFAH2, FP-rhodamine activity probe; Platelet-activating factor acetylhydrolase 2, cytoplasmic (Homo sapiens), Q99487;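 active means inhibition above the mean over all tested compounds plus 3 SD, cut at about 30% in these data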;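 further: inhibitors block probe labeling of enzyme so polarization drops; 0% = enzyme with DMSO and 100% = wells lacking PAFAH2 protein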
Active calls of the source: *.

`N#CC1=C(SCc2ccccc2)NC(=O)CC1c1ccc(O)cc1` (stereo not given) gave PAFAH1B3 inh -10, PAFAH1B2 FP inh 7, UCH37 DUB inh 1, GRIN3A LBD mod -1, pPAFAH inh 26* and PAFAH2 FP inh 1.
For CCNc1nc(NC(C)(C)C)nc(SC(C(C)=O)C(C)=O)n1 the results were PAFAH1B3 inh 1, PAFAH1B2 FP inh 25*, UCH37 DUB inh 1, GRIN3A LBD mod 0, pPAFAH inh -1 and PAFAH2 FP inh -12.
For Cc1cc(-c2ccccc2)nc(N/N=C/c2ccc([N+](=O)[O-])cc2)n1 the results were PAFAH1B3 inh 0, PAFAH1B2 FP inh -1, GRIN3A LBD mod 24*, pPAFAH inh 11 and PAFAH2 FP inh 1.
`CC1=Nc2ccccc2/C1=C\c1nc(-c2ccccc2)oc1O` gave PAFAH1B3 inh -2, PAFAH1B2 FP inh -2, UCH37 DUB inh 5, GRIN3A LBD mod 10*, pPAFAH inh 12 and PAFAH2 FP inh -2.
Screening COc1cccc(N=c2oc3cc(O)ccc3cc2C(=O)NCC2CCCO2)c1 (stereo not given) returned PAFAH1B3 inh 7, PAFAH1B2 FP inh 4, UCH37 DUB inh -265, GRIN3A LBD mod -7, pPAFAH inh 25* and PAFAH2 FP inh 11.
Cc1[nH][nH]c(=O)c1N=Nc1ccc(S(N)(=O)=O)cc1 was read as UCH37 DUB inh 15, GRIN3A LBD mod -2 and pPAFAH inh -3.
`COc1cc(OC)nc(Oc2ccccc2C=NO)n1` gave UCH37 DUB inh -2.
Screening O=[N+]([O-])c1ccc(C=NNc2ccnc3cc(Cl)ccc23)o1 returned UCH37 DUB inh 6.
For CCOc1ccc2nc(N/C(N)=N/C(=S)Nc3cccc(C)c3)nc(C)c2c1 the results were PAFAH1B3 inh 7, PAFAH1B2 FP inh -3, UCH37 DUB inh 2, GRIN3A LBD mod 23*, pPAFAH inh -1 and PAFAH2 FP inh -7.
Screening Cc1cc(NS(=O)(=O)c2ccc(NC(=O)Nc3ccc4c(c3)OCO4)cc2)no1 returned PAFAH1B3 inh -3, PAFAH1B2 FP inh 2, UCH37 DUB inh 2, GRIN3A LBD mod -3, pPAFAH inh 7 and PAFAH2 FP inh 3.
CC(C)NC1=C(Cl)C(=O)c2ccccc2C1=O was read as PAFAH1B3 inh 8, PAFAH1B2 FP inh 1, UCH37 DUB inh 10, GRIN3A LBD mod -5, pPAFAH inh -1 and PAFAH2 FP inh -1.
Screening C=CCn1c(=O)n(CCOC)c(=O)c2sc3ccccc3c21 returned PAFAH1B3 inh -4, PAFAH1B2 FP inh 5, UCH37 DUB inh -89, GRIN3A LBD mod 0, pPAFAH inh 28* and PAFAH2 FP inh 2.
`O=c1[nH]cnc2c1c(-c1ccccc1)cn2-c1cccc(Cl)c1` gave PAFAH1B3 inh 9, PAFAH1B2 FP inh 2, UCH37 DUB inh -2, GRIN3A LBD mod -13, pPAFAH inh 34* and PAFAH2 FP inh 5.
COc1ccc(NS(=O)(=O)c2cc(NC(=O)c3ccc(=O)[nH]c3)ccc2C)cc1 was read as PAFAH1B3 inh -2, PAFAH1B2 FP inh -1, UCH37 DUB inh -1, GRIN3A LBD mod -1, pPAFAH inh -13 and PAFAH2 FP inh -3.
For CC(=NNC(N)=O)C1CC(CC(C)C)C(=O)O1 (stereo not given) the results were UCH37 DUB inh 0.
Screening Cc1ccc(NC(=O)C2CCN(S(=O)(=O)c3ccc4c(c3)NC(=O)C(C)S4)CC2)cc1Cl (stereo not given) returned PAFAH1B3 inh -18, PAFAH1B2 FP inh -14, UCH37 DUB inh 3, GRIN3A LBD mod 10*, pPAFAH inh -29 and PAFAH2 FP inh -39.
CCOC(=O)c1sc(N(Cc2ccccc2)C(=O)COC(=O)c2ccccc2O)nc1C was read as PAFAH1B3 inh 2, PAFAH1B2 FP inh 42*, UCH37 DUB inh -1, GRIN3A LBD mod 2, pPAFAH inh 9 and PAFAH2 FP inh -5.
N/C(=N\OC(=O)c1cccc2ccccc12)c1cccc([N+](=O)[O-])c1 was read as PAFAH1B3 inh -6, PAFAH1B2 FP inh -5, GRIN3A LBD mod 26*, pPAFAH inh 6 and PAFAH2 FP inh -14.
Screening Cc1ccc(NS(=O)(=O)c2sc3ccc(Cl)cc3c2C)cc1 returned UCH37 DUB inh 3, GRIN3A LBD mod 16* and pPAFAH inh -7.
COc1ccccc1NC(=O)C1CCN(C(=O)NCc2ccccc2)CC1 was read as PAFAH1B3 inh 8, PAFAH1B2 FP inh 5, GRIN3A LBD mod 1, pPAFAH inh 32* and PAFAH2 FP inh 6.
For COc1ccc(OCC(=O)NN=C2CCCCc3ccccc32)cc1 the results were UCH37 DUB inh 0.
`Cn1c(=S)n(N=Cc2cccs2)c2ccccc21` gave UCH37 DUB inh 2.
For O=C(NCc1ccc2c(c1)OCO2)c1ccc(CSCc2ccc(Cl)cc2)o1 the results were PAFAH1B3 inh 6, PAFAH1B2 FP inh 26*, UCH37 DUB inh 2, GRIN3A LBD mod 2, pPAFAH inh 18 and PAFAH2 FP inh 0.
Screening COc1cc(Br)cc(/C=C/c2ccc3cccc(O)c3n2)c1O returned PAFAH1B3 inh 10, PAFAH1B2 FP inh 4, UCH37 DUB inh 1, GRIN3A LBD mod 34*, pPAFAH inh 14 and PAFAH2 FP inh -1.
Screening ON=Cc1cc(Br)ccc1OCc1cccc(F)c1 returned UCH37 DUB inh 3.
For CCc1ccc(C(=O)N/N=C/c2cccc3ccccc23)nc1 the results were PAFAH1B3 inh 3, PAFAH1B2 FP inh 2, GRIN3A LBD mod 11*, pPAFAH inh 10 and PAFAH2 FP inh 16.
`COc1ccc(Br)cc1C(=O)Nc1ccc(NC(=O)c2ccco2)cc1` gave PAFAH1B3 inh -4, PAFAH1B2 FP inh -5, UCH37 DUB inh -13, GRIN3A LBD mod 18*, pPAFAH inh 0 and PAFAH2 FP inh -15.
Screening COc1ccc(C2CC(c3ccccc3F)=NN2c2ccc(S(N)(=O)=O)cc2)cc1 (stereo not given) returned PAFAH1B3 inh 7, PAFAH1B2 FP inh 5, UCH37 DUB inh inactive, GRIN3A LBD mod 3, pPAFAH inh 13 and PAFAH2 FP inh -3.
